Results taken from ChEMBL document CHEMBL1134569, “Synthesis and in vitro and in vivo antimalarial activity of new 4-anilinoquinolines” (J Med Chem, 2001).

How the values were obtained:
[1] = Cytotoxicity upon MRC-5 cells (diploid embryonic lung cell line) at 8 uM concentration; type: cell-based, MRC5; conditions: human
Summary of the method: (§1)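 MRC-5 human diploid embryonic lung cells seeded at 5000/well, washed after 24 h, then given 2-fold drug dilutions in RPMI + 5% FCS (final DMSO below 0.5%). Incubated at 37 °C, 5% CO₂, for 7 days. MTT read-out at 540 nm, scored as percent absorbance reduction versus untreated controls.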

[2] = Cytotoxicity upon MPMs (mouse peritoneal macrophages) at 2 uM concentration; NT=No toxicity
Summary of the method: (§2)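 Mouse peritoneal macrophages harvested 48 h after potato-starch stimulation and seeded at 30000 cells/well. After 24 h, washed and exposed to 2-fold drug dilutions in RPMI + 5% FCS (final DMSO below 0.5%) at 37 °C, 5% CO₂, for 7 days. Toxicity scored microscopically as toxic or not versus untreated controls.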

Plasmodium falciparum [3] = assay: Inhibitory activity against chloroquine-sensitive Plasmodium falciparum THAI
Plasmodium falciparum [4] = assay: Inhibitory activity against chloroquine-resistant Plasmodium falciparum FcB1R; type: functional, organism-based; conditions: Plasmodium falciparum
[5] = Cytotoxicity upon MRC-5 cells (diploid embryonic lung cell line) at 1 uM concentration; type: cell-based, MRC5; conditions: human; summary of the method: as §1
[6] = Cytotoxicity upon MRC-5 cells (diploid embryonic lung cell line) at 32 uM concentration; type: cell-based, MRC5; conditions: human; summary of the method: as §1
[7] = Cytotoxicity upon MPMs (mouse peritoneal macrophages) at 3.1 uM concentration; NT= No toxicity.; summary of the method: as §2
Plasmodium falciparum [8] = assay: Inhibitory activity against chloroquine-resistant Plasmodium falciparum K1; type: functional, organism-based
[9] = Cytotoxicity upon MRC-5 cells (diploid embryonic lung cell line) at 6.3 uM concentration; type: cell-based, MRC5; conditions: human; summary of the method: as §1
[10] = Cytotoxicity upon MPMs (mouse peritoneal macrophages) at 12.5 uM concentration; Toxic Compound; summary of the method: as §2
[11] = Cytotoxicity upon MRC-5 cells (diploid embryonic lung cell line) at 12.5 uM concentration; type: cell-based, MRC5; conditions: human; summary of the method: as §1
[12] = Cytotoxicity upon MPMs (mouse peritoneal macrophages) at 6.3 uM concentration; Toxic Compound; summary of the method: as §2
[13] = Cytotoxicity upon MRC-5 cells (diploid embryonic lung cell line) at 3.1 uM concentration; type: cell-based, MRC5; conditions: human; summary of the method: as §1
[14] = Cytotoxicity upon MRC-5 cells (diploid embryonic lung cell line) at 25 uM concentration; type: cell-based, MRC5; conditions: human; summary of the method: as §1
[15] = Cytotoxicity upon MPMs (mouse peritoneal macrophages) at 32 uM concentration; Toxic Compound.; summary of the method: as §2
[16] = Cytotoxicity upon MPMs (mouse peritoneal macrophages) at 12.5 uM conc.; Toxic; summary of the method: as §2
[17] = Cytotoxicity upon MRC-5 cells (diploid embryonic lung cell line) at 6.3 uM; type: cell-based, MRC5; conditions: human; summary of the method: as §1
[18] = Cytotoxicity upon MPMs (mouse peritoneal macrophages) at 2 uM; summary of the method: as §2
[19] = Cytotoxicity upon MRC-5 cells (diploid embryonic lung cell line) at 1.6 uM conc.; type: cell-based, MRC5; conditions: human; summary of the method: as §1
[20] = Cytotoxicity upon MRC-5 cells (diploid embryonic lung cell line) at 25 uM conc.; type: cell-based, MRC5; conditions: human; summary of the method: as §1
[21] = Cytotoxicity upon MPMs (mouse peritoneal macrophages) at 6.3 uM conc.; Toxic; summary of the method: as §2
[22] = Cytotoxicity upon MPMs (mouse peritoneal macrophages) at 6.3 uM; summary of the method: as §2
Mus musculus [23] = assay: Change in the mean survival time of the treated mice infected with Plasmodium berghei, dosed at 40 mg/kg; type: functional
Summary of the method: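 P. berghei ANKA 65 in 4-week-old female Swiss CD-1 mice (20-25 g), infected ip with about 10⁷ parasitized erythrocytes; 40 mg/kg given orally at infection (formulated in 100% DMSO), then ip over the following 4 days; three mice per group; mean survival time of treated mice compared with three infected DMSO-dosed controls.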

[24] = Cytotoxicity upon MPMs (mouse peritoneal macrophages) at 12.5 uM conc.;NT=No Toxicity; summary of the method: as §2
Mus musculus [25] = assay: Antimalarial activity on Plasmodium berghei in mice (Mus musculus) dosed at 40 mg/kg at day 4; type: functional
Summary of the method: (§3)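 Female Swiss CD-1 mice (4 weeks, 20-25 g), three per group, infected ip with about 10⁷ P. berghei ANKA 65 parasitized erythrocytes from an infected donor. Dosed orally at 40 mg/kg in 100% DMSO at infection, then ip for the following 4 days. Parasitaemia reduction and mean survival time compared with three DMSO-dosed infected controls.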

[26] = Cytotoxicity upon MRC-5 cells (diploid embryonic lung cell line) at 32 uM; type: cell-based, MRC5; conditions: human; summary of the method: as §1
[27] = Cytotoxicity upon MRC-5 cells (diploid embryonic lung cell line) at 8 uM; type: cell-based, MRC5; conditions: human; summary of the method: as §1
[28] = Cytotoxicity upon MPMs (mouse peritoneal macrophages) at 8 uM conc.;NT=No Toxicity; summary of the method: as §2
[29] = Cytotoxicity upon MRC-5 cells (diploid embryonic lung cell line) at 1 uM; type: cell-based, MRC5; conditions: human; summary of the method: as §1
[30] = Cytotoxicity upon MPMs (mouse peritoneal macrophages) at 32 uM; summary of the method: as §2
[31] = Cytotoxicity upon MRC-5 cells (diploid embryonic lung cell line) at 3.1 uM; type: cell-based, MRC5; conditions: human; summary of the method: as §1
[32] = Cytotoxicity upon MRC-5 cells (diploid embryonic lung cell line) at 12.5 uM; type: cell-based, MRC5; conditions: human; summary of the method: as §1
[33] = Cytotoxicity upon MPMs (mouse peritoneal macrophages) at 3.1 uM conc.;NT=No Toxicity; summary of the method: as §2
Mus musculus [34] = assay: Antimalarial activity on Plasmodium berghei in mice (Mus musculus) dosed at 40 mg/kg at day 7; type: functional; summary of the method: as §3
[35] = Cytotoxicity upon MRC-5 cells (diploid embryonic lung cell line) at 1.6 uM concentration; type: cell-based, MRC5; conditions: human; summary of the method: as §1
[36] = Cytotoxicity upon MPMs (mouse peritoneal macrophages) at 8 uM concentration; No toxicity; summary of the method: as §2
[37] = Cytotoxicity upon MPMs (mouse peritoneal macrophages) at 3.1 uM concentration; No toxicity; summary of the method: as §2
[38] = Cytotoxicity upon MPMs (mouse peritoneal macrophages) at 12.5 uM concentration; No toxicity; summary of the method: as §2
[39] = Cytotoxicity upon MPMs (mouse peritoneal macrophages) at 6.3 uM concentration; No toxicity; summary of the method: as §2
[40] = Cytotoxicity upon MPMs (mouse peritoneal macrophages) at 2 uM concentration; No toxicity; summary of the method: as §2
[41] = Cytotoxicity upon MPMs (mouse peritoneal macrophages) at 32 uM concentration; No toxicity; summary of the method: as §2

Compound | IC50 (Plasmodium falciparum [3]) | IC50 (Plasmodium falciparum [4]) | IC50 (Plasmodium falciparum [8]) | Cytotoxicity [16] | cytotoxicity at 6.3 µM [17] | NT [18] | cytotoxicity at 1.6 µM [19] | cytotoxicity at 25 µM [20] | cytotoxicity at 32 µM [26] | cytotoxicity at 8 µM [27] | NT [28] | cytotoxicity at 1 µM [29] | Cytotoxicity [30] | other results
CCN(CC)Cc1cc(Nc2ccnc3cc(Cl)ccc23)ccc1O.Cl | 7.3 nM | 7.4 nM | 14.5 nM | – | – | – | – | – | – | – | – | – | – | cytotoxicity at 8 µM [1]: 0%; NT [2]: No toxicity; cytotoxicity at 1 µM [5]: 0%; cytotoxicity at 32 µM [6]: 91%; NT [7]: No toxicity; cytotoxicity at 6.3 µM [9]: 0%; Cytotoxicity [10]: Toxic; cytotoxicity at 12.5 µM [11]: 0%; Cytotoxicity [12]: Toxic; cytotoxicity at 3.1 µM [13]: 0%; cytotoxicity at 25 µM [14]: 91%; Cytotoxicity [15]: Toxic
O=C(CN1CCCCC1)Nc1cc(COC(=O)CCCCCCCN2CCCCC2)cc(Nc2ccnc3cc(Cl)ccc23)c1 | – | 165 nM | – | Toxic | 84% | Cytotoxicity upon MPMs at 2 uM | 0% | 83% | – | – | – | – | – | Cytotoxicity [21]: Toxic
O=C(CN1CCCCC1)Nc1cc(COC(=O)CCCCN2CCCCC2)cc(Nc2ccnc3cc(Cl)ccc23)c1 | 17.3 nM | 15.5 nM | 19.1 nM | – | 90% | Cytotoxicity upon MPMs at 2 uM | 0% | 92% | – | – | – | – | – | NT [22]: Cytotoxicity upon MPMs at 2 uM; Excess MST (Mus musculus [23]): 0%; NT [24]: Cytotoxicity upon MPMs at 2 uM; Reduction in parasitemia (Mus musculus [25]): 99.99%
O=Cc1cc(NC(=O)CN2CCCCC2)cc(Nc2ccnc3cc(Cl)ccc23)c1 | – | 282 nM | – | – | – | Cytotoxicity upon MPMs at 2 uM | – | – | 0% | 0% | Cytotoxicity upon MPMs at 2 uM | 0% | – | –
CN(C)CCNCc1cc(NC(=O)CN2CCCCC2)cc(Nc2ccnc3cc(Cl)ccc23)c1 | – | 15.5 nM | – | – | – | Cytotoxicity upon MPMs at 2 uM | – | – | 100% | 15% | Cytotoxicity upon MPMs at 2 uM | 0% | Cytotoxicity upon MPMs at 32 uM | –
O=C(CN1CCCCC1)Nc1cc(COC(=O)c2ccnc3ccccc23)cc(Nc2ccnc3cc(Cl)ccc23)c1 | – | 25.6 nM | – | Toxic | 100% | Cytotoxicity upon MPMs at 2 uM | 62% | 100% | – | – | – | – | – | Cytotoxicity [21]: Toxic
CC1CCN(CC(=O)Nc2cc(CO)cc(Nc3ccnc4cc(Cl)ccc34)c2)CC1 | – | 77.7 nM | – | Toxic | 0% | – | – | – | – | – | – | – | – | cytotoxicity at 3.1 µM [31]: 0%; cytotoxicity at 12.5 µM [32]: 100%; Cytotoxicity [21]: Toxic
O=C(CN1CCCCC1)Nc1cc(CN2CCOCC2)cc(Nc2ccnc3cc(Cl)ccc23)c1 | 12.8 nM | 9.5 nM | 12.4 nM | – | – | Cytotoxicity upon MPMs at 2 uM | – | – | 100% | 0% | Cytotoxicity upon MPMs at 2 uM | 0% | Cytotoxicity upon MPMs at 32 uM | Reduction in parasitemia (Mus musculus [25]): 100%
N#Cc1ccc(CN2CCN(Cc3cc(NC(=O)CN4CCCCC4)cc(Nc4ccnc5cc(Cl)ccc45)c3)CC2)cc1 | – | 13.3 nM | – | – | – | Cytotoxicity upon MPMs at 2 uM | – | – | 100% | 100% | Cytotoxicity upon MPMs at 2 uM | 0% | Cytotoxicity upon MPMs at 32 uM | –
O=C(CN1CCCCC1)Nc1cc(COC(=O)CCCCN2CCOCC2)cc(Nc2ccnc3cc(Cl)ccc23)c1 | 15.2 nM | 14.1 nM | 22.5 nM | – | 0% | Cytotoxicity upon MPMs at 2 uM | 0% | 0% | – | – | – | – | – | NT [22]: Cytotoxicity upon MPMs at 2 uM; Excess MST (Mus musculus [23]): 100%; NT [24]: Cytotoxicity upon MPMs at 2 uM; Reduction in parasitemia (Mus musculus [25]): 97.9%
CN(C)CCCNCc1cc(NC(=O)CN2CCCCC2)cc(Nc2ccnc3cc(Cl)ccc23)c1 | – | 134 nM | – | – | – | Cytotoxicity upon MPMs at 2 uM | – | – | 78% | 0% | Cytotoxicity upon MPMs at 2 uM | 0% | Cytotoxicity upon MPMs at 32 uM | –
O=C(CN1CCCCC1)Nc1cc(CO)cc(Nc2ccnc3cc(Cl)ccc23)c1 | 89.6 nM | 44.5 nM | 152 nM | Toxic | 0% | – | 0% | 98% | 99% | 0% | – | 0% | – | NT [22]: Cytotoxicity upon MPMs at 6.3 uM; cytotoxicity at 3.1 µM [31]: 0%; Excess MST (Mus musculus [23]): 110%; NT [33]: Cytotoxicity upon MPMs at 6.3 uM; cytotoxicity at 12.5 µM [32]: 0%; Reduction in parasitemia (Mus musculus [34]): 60%
CCN(CC)CCCC(C)Nc1ccnc2cc(Cl)ccc12 (centres undefined) [CHLOROQUINE] | – | – | – | – | – | – | – | – | – | – | – | – | – | cytotoxicity at 8 µM [1]: 0%; cytotoxicity at 1 µM [5]: 0%; cytotoxicity at 32 µM [6]: 0%; cytotoxicity at 1.6 µM [35]: 0%; cytotoxicity at 6.3 µM [9]: 0%; NA [36]: Not Active; cytotoxicity at 12.5 µM [11]: 0%; NA [37]: Not Active; NA [38]: Not Active; NA [39]: Not Active; cytotoxicity at 3.1 µM [13]: 0%; NA [40]: Not Active; cytotoxicity at 25 µM [14]: 0%; NA [41]: Not Active
